The source of these data is ChEMBL document CHEMBL1134354, “Anti-AIDS agents. 42. Synthesis and anti-HIV activity of disubstituted (3'R,4'R)-3',4'-di-O-(S)-camphanoyl-(+)-cis-khellactone analogues” (J Med Chem, 2001).

Series [1] is described as follows: Therapeutic index is the ratio of IC50 to EC50 in H9 lymphocytes. The series is classed as cell-based. As to conditions: human, read-out: TI. The essentials: (§1)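 They were infected with HIV-1 at a moi of 0.1–0.01 for 4 h, washed three times, and then cultured for 4 days with graded drug concentrations; AZT was run as a control. Day-4 cell-free supernatant p24 was measured by ELISA. Toxicity was measured by Coulter counts of mock-infected cells.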

Series [2] has as its system H9. Put plainly: Inhibitory activity against HIV-1 replication in H9 lymphocytes. The conditions noted are these: Homo sapiens. The class given is functional, cell-based. Summed up:
as §1

Series [3] concerns H9. Put plainly: Toxicity was determined in H9 lymphocytes. The class given is functional, cell-based. As to conditions: Homo sapiens. Summed up: as §1
Series [4] relates to H9. The series can be described thus: Inhibitory activity against HIV-1 replication in H9 lymphocytes; NS= no suppression. The series is classed as functional, cell-based. As to conditions: Homo sapiens. Summed up: as §1

Calls of active or inactive are those of the source. No cut-off for these calls is given here.

As for `Cc1c(C)c2ccc3c(c2oc1=O)[C@@H](OC(=O)C12CCC(C)(C(=O)O1)C2(C)C)[C@@H](OC(=O)C12CCC(C)(C(=O)O1)C2(C)C)C(C)(C)O3` (stereo partly drawn), in series [1], the selectivity ratio is more than 80200. Besides, in series [2], the EC50 – broadly, the concentration needed to bring the measured effect to its halfway point – was determined as 1.92 nM. In addition, the IC50 (in general, the concentration that inhibits the measured activity by half) in series [3] was more than 154000 nM.
On to `Cc1cc2c(c3oc(=O)cc(C(C)C)c13)[C@@H](OC(=O)C13CCC(C)(C(=O)O1)C3(C)C)[C@@H](OC(=O)C13CCC(C)(C(=O)O1)C3(C)C)C(C)(C)O2` (stereo partly drawn), for which the NS result in series [4] was “inactive”. The IC50 in series [3] was more than 147000 nM.
Take `CC1(C)Oc2ccc3c4c(c(=O)oc3c2[C@@H](OC(=O)C23CCC(C)(C(=O)O2)C3(C)C)[C@H]1OC(=O)C12CCC(C)(C(=O)O1)C2(C)C)CCCC4` (stereo partly drawn): in series [1], the selectivity ratio is more than 69800. This compound returned an EC50 in series [2] of 2.12 nM. Moreover, the IC50 in series [3] was more than 148000 nM.
As to `Cc1cc(=O)oc2c3c(cc(OCc4ccccc4)c12)OC(C)(C)[C@H](OC(=O)C12CCC(C)(C(=O)O1)C2(C)C)[C@@H]3OC(=O)C12CCC(C)(C(=O)O1)C2(C)C` (stereo partly drawn), the selectivity ratio in series [1] amounted to 87.7. This compound yielded an EC50 in series [2] of 1540 nM. In addition, in series [3], inhibition was half-maximal at 135000 nM (IC50).
In the same order, the values of `COc1cc2c(c3oc(=O)cc(C)c13)[C@@H](OC(=O)C13CCC(C)(C(=O)O1)C3(C)C)[C@@H](OC(=O)C13CCC(C)(C(=O)O1)C3(C)C)C(C)(C)O2` (stereo partly drawn) are more than 2.08e+07, 0.00721 nM and more than 150000 nM.
In the same order, the values of `Cc1cc2c(c3oc(=O)cc(C)c13)[C@@H](OC(=O)C13CCC(C)(C(=O)O1)C3(C)C)[C@@H](OC(=O)C13CCC(C)(C(=O)O1)C3(C)C)C(C)(C)O2` (stereo partly drawn) are more than 36800, 4.19 nM and more than 154000 nM.
For `Cc1c(Cl)c(=O)oc2c3c(ccc12)OC(C)(C)[C@H](OC(=O)C12CCC(C)(C(=O)O1)C2(C)C)[C@@H]3OC(=O)C12CCC(C)(C(=O)O1)C2(C)C` (stereo partly drawn) the same measures were 51700, 2.01 nM and 104000 nM.
On to `CC1(C)Oc2ccc3ccc(=O)oc3c2[C@@H](OC(=O)C23CCC(C)(C(=O)O2)C3(C)C)[C@H]1OC(=O)C12CCC(C)(C(=O)O1)C2(C)C` (stereo partly drawn), for which the selectivity ratio in series [1] was determined as 137000. The EC50 in series [2] amounted to 0.256 nM.
For `Cc1c(-c2ccccc2)c(=O)oc2c3c(ccc12)OC(C)(C)[C@H](OC(=O)C12CCC(C)(C(=O)O1)C2(C)C)[C@@H]3OC(=O)C12CCC(C)(C(=O)O1)C2(C)C` (stereo partly drawn), the selectivity ratio in series [1] was more than 3.2. The EC50 in series [2] worked out at 43700 nM. The compound further gave an IC50 in series [3] of more than 140000 nM.
Consider `Cc1cc2c(C)cc3c(c2oc1=O)[C@@H](OC(=O)C12CCC(C)(C(=O)O1)C2(C)C)[C@@H](OC(=O)C12CCC(C)(C(=O)O1)C2(C)C)C(C)(C)O3` (stereo partly drawn), for which, in series [1], the selectivity ratio was more than 16900. The compound also gave an EC50 in series [2] of 9.1 nM. In addition, the IC50 in series [3] was more than 154000 nM.
